The source made the active and inactive calls. The calls are words filed in the database; no cut-off is given here.
Tests used:
Mus musculus = test: Immunostimulatory activity in C57BL/6 mouse assessed as increase in serum IL12 level at 1 mg/kg, sc after 2 hrs by ELISA; type: functional, organism-based; set-up: dose 1 mg/kg
In short: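 Female C57BL/6 mice (n=3) received a single subcutaneous agonist dose of 1 mg/kg. Blood was taken by retro-orbital bleeding 2 h later, and serum IL-12 was measured by sandwich ELISA. Values are the mean of three mice ± SD.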

[1] = target: T1, Toll-like receptor 9 (Homo sapiens) (UniProt Q9NR96); test: Induction of TLR9-mediated immune stimulation in human PBMC assessed as IL1Ralpha production at 10 ug/ml after 24 hrs by luminex multiplex assay (RVb = 0.12 +/- 0.03 ng/ml)
T1 sequence (whole entry): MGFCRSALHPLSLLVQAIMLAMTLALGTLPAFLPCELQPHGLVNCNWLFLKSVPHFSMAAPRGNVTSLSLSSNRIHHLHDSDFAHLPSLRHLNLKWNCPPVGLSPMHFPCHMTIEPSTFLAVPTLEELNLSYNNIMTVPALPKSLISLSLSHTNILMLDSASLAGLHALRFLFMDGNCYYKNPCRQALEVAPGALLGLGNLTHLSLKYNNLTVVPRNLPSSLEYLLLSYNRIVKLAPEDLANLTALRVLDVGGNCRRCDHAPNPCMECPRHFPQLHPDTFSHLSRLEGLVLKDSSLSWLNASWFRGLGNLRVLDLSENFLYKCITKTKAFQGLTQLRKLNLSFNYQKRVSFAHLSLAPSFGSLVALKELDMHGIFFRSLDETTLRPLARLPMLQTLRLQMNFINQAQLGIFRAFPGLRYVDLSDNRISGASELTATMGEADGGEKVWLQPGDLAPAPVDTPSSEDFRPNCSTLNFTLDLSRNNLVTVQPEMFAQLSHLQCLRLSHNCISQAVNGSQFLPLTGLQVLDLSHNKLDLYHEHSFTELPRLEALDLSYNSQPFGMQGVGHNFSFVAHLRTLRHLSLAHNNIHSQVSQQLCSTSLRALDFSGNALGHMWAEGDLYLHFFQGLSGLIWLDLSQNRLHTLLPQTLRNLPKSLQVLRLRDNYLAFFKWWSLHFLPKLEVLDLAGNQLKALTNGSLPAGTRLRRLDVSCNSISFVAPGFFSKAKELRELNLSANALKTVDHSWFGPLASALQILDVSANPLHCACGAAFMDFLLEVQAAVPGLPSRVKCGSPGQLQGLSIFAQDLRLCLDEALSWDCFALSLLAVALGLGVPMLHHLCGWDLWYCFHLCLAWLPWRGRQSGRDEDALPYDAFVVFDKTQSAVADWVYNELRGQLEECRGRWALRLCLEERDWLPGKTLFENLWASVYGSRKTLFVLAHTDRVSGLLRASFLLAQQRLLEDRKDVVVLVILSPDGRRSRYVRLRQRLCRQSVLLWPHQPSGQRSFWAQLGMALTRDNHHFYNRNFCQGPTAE

[2] = target: T1, Toll-like receptor 9 (Homo sapiens); test: Induction of TLR9-mediated immune stimulation in human PBMC assessed as IP10 production at 10 ug/ml after 24 hrs by luminex multiplex assay (RVb = 0.00 ng/ml)
[3] = target: T1, Toll-like receptor 9 (Homo sapiens); test: Induction of TLR9-mediated immune stimulation in human PBMC assessed as RANTES production at 10 ug/ml after 24 hrs by luminex multiplex assay (RVb = 0.05 +/- 0.04 ng/ml)
[4] = target: T1, Toll-like receptor 9 (Homo sapiens); test: Induction of TLR9-mediated immune stimulation in human PBMC assessed as MIP1alpha production at 2 ug/ml after 24 hrs by luminex multiplex assay (RVb = 0.01 ng/ml)
[5] = target: T1, Toll-like receptor 9 (Homo sapiens); test: Induction of TLR9-mediated immune stimulation in human PBMC assessed as IL1Ralpha production at 2 ug/ml after 24 hrs by luminex multiplex assay (RVb = 0.12 +/- 0.03 ng/ml)
[6] = target: T1, Toll-like receptor 9 (Homo sapiens); test: Induction of TLR9-mediated immune stimulation in human PBMC assessed as IP10 production at 2 ug/ml after 24 hrs by luminex multiplex assay (RVb = 0.00 ng/ml)
[7] = target: T1, Toll-like receptor 9 (Homo sapiens); test: Induction of TLR9-mediated immune stimulation in human PBMC assessed as IL12 production at 10 ug/ml after 24 hrs by luminex multiplex assay (RVb = 0.00 ng/ml)
[8] = target: T1, Toll-like receptor 9 (Homo sapiens); test: Induction of TLR9-mediated human B cell proliferation assessed as [3H]thymidine uptake after 56 hrs by scintillation counting
In short: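 B cells were purified from human PBMCs (healthy volunteers), about 1 × 10⁵ cells, and stimulated with various agonist concentrations for 56 h. Cells were then pulsed with 0.75 μCi [³H]-thymidine and harvested 16 h later. Incorporation was counted by scintillation and reported as cpm.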

[9] = target: T1, Toll-like receptor 9 (Homo sapiens); test: Induction of TLR9-mediated immune stimulation in human PBMC assessed as IL2R production at 2 ug/ml after 24 hrs by luminex multiplex assay (RVb = 0.02 +/- 0.01 ng/ml)
[10] = target: T1, Toll-like receptor 9 (Homo sapiens); test: Induction of TLR9-mediated immune stimulation in human PBMC assessed as MCP1 production at 10 ug/ml after 24 hrs by luminex multiplex assay (RVb = 0.08 +/- 0.02 ng/ml)

Cc1cn([C@H]2C[C@H](OCCC(O)CCOP(=O)(S)O[C@H]3C[C@H](n4cc(C)c(=O)[nH]c4=O)O[C@@H]3COP(=O)(S)O[C@H]3[C@@H](O)[C@H](n4ccc(N)nc4=O)O[C@@H]3COP(=O)(S)O[C@H]3C[C@H](n4cc(C)c(=O)[nH]c4=O)O[C@@H]3COP(=O)(S)O[C@H]3C[C@H](n4cc(C)c(=O)[nH]c4=O)O[C@@H]3COP(=O)(S)O[C@H]3C[C@H](n4ccc5c(=O)[nH]c(N)nc54)O[C@@H]3COP(=O)(S)O[C@H]3[C@@H](O)[C@H](n4ccc(N)nc4=O)O[C@@H]3COP(=O)(S)O[C@H]3C[C@H](n4cc(C)c(=O)[nH]c4=O)O[C@@H]3COP(=O)(S)O[C@H]3[C@@H](O)[C@H](n4cnc5c(=O)[nH]c(N)nc54)O[C@@H]3COP(=O)(S)O[C@H]3C[C@H](n4cc(C)c(=O)[nH]c4=O)O[C@@H]3COP(=O)(S)O[C@H]3[C@@H](O)[C@H](n4ccc(N)nc4=O)O[C@@H]3COP(=O)(S)O[C@H]3C[C@H](n4cc(C)c(=O)[nH]c4=O)O[C@@H]3CO)[C@@H](COP(=O)(S)O[C@H]3[C@@H](O)[C@H](n4ccc(N)nc4=O)O[C@@H]3COP(=O)(S)O[C@H]3C[C@H](n4cc(C)c(=O)[nH]c4=O)O[C@@H]3COP(=O)(S)O[C@H]3C[C@H](n4cc(C)c(=O)[nH]c4=O)O[C@@H]3COP(=O)(S)O[C@H]3C[C@H](n4ccc5c(=O)[nH]c(N)nc54)O[C@@H]3COP(=O)(S)O[C@H]3[C@@H](O)[C@H](n4ccc(N)nc4=O)O[C@@H]3COP(=O)(S)O[C@H]3C[C@H](n4cc(C)c(=O)[nH]c4=O)O[C@@H]3COP(=O)(S)O[C@H]3[C@@H](O)[C@H](n4cnc5c(=O)[nH]c(N)nc54)O[C@@H]3COP(=O)(S)O[C@H]3C[C@H](n4cc(C)c(=O)[nH]c4=O)O[C@@H]3COP(=O)(S)O[C@H]3[C@@H](O)[C@H](n4ccc(N)nc4=O)O[C@@H]3COP(=O)(S)O[C@H]3C[C@H](n4cc(C)c(=O)[nH]c4=O)O[C@@H]3CO)O2)c(=O)[nH]c1=O (some centres not stated)
Activity (Mus musculus): Active
Activity [1]: 63 ng/mL
Activity [2]: 0.02 ng/mL
Activity [3]: 1.15 ng/mL
Activity [4]: 0.05 ng/mL
Activity [5]: 8.94 ng/mL
Activity [6]: 0.02 ng/mL
Activity [7]: 0.17 ng/mL
Activity [8]: Dose-dependent effect
Activity [9]: 0.03 ng/mL
Activity [10]: 0.64 ng/mL

Cc1cn([C@H]2C[C@H](OCC[C@H](O)COP(=O)(S)O[C@H]3C[C@H](n4cc(C)c(=O)[nH]c4=O)O[C@@H]3COP(=O)(S)O[C@H]3[C@@H](O)[C@H](n4ccc(N)nc4=O)O[C@@H]3COP(=O)(S)O[C@H]3C[C@H](n4cc(C)c(=O)[nH]c4=O)O[C@@H]3COP(=O)(S)O[C@H]3C[C@H](n4cc(C)c(=O)[nH]c4=O)O[C@@H]3COP(=O)(S)O[C@H]3C[C@H](n4ccc5c(=O)[nH]c(N)nc54)O[C@@H]3COP(=O)(S)O[C@H]3[C@@H](O)[C@H](n4ccc(N)nc4=O)O[C@@H]3COP(=O)(S)O[C@H]3C[C@H](n4cc(C)c(=O)[nH]c4=O)O[C@@H]3COP(=O)(S)O[C@H]3[C@@H](O)[C@H](n4cnc5c(=O)[nH]c(N)nc54)O[C@@H]3COP(=O)(S)O[C@H]3C[C@H](n4cc(C)c(=O)[nH]c4=O)O[C@@H]3COP(=O)(S)O[C@H]3[C@@H](O)[C@H](n4ccc(N)nc4=O)O[C@@H]3COP(=O)(S)O[C@H]3C[C@H](n4cc(C)c(=O)[nH]c4=O)O[C@@H]3CO)[C@@H](COP(=O)(S)O[C@H]3[C@@H](O)[C@H](n4ccc(N)nc4=O)O[C@@H]3COP(=O)(S)O[C@H]3C[C@H](n4cc(C)c(=O)[nH]c4=O)O[C@@H]3COP(=O)(S)O[C@H]3C[C@H](n4cc(C)c(=O)[nH]c4=O)O[C@@H]3COP(=O)(S)O[C@H]3C[C@H](n4ccc5c(=O)[nH]c(N)nc54)O[C@@H]3COP(=O)(S)O[C@H]3[C@@H](O)[C@H](n4ccc(N)nc4=O)O[C@@H]3COP(=O)(S)O[C@H]3C[C@H](n4cc(C)c(=O)[nH]c4=O)O[C@@H]3COP(=O)(S)O[C@H]3[C@@H](O)[C@H](n4cnc5c(=O)[nH]c(N)nc54)O[C@@H]3COP(=O)(S)O[C@H]3C[C@H](n4cc(C)c(=O)[nH]c4=O)O[C@@H]3COP(=O)(S)O[C@H]3[C@@H](O)[C@H](n4ccc(N)nc4=O)O[C@@H]3COP(=O)(S)O[C@H]3C[C@H](n4cc(C)c(=O)[nH]c4=O)O[C@@H]3CO)O2)c(=O)[nH]c1=O (some centres not stated)
Activity (Mus musculus): Active
Activity [1]: 29.6 ng/mL
Activity [2]: 0.99 ng/mL
Activity [3]: 0.98 ng/mL
Activity [4]: 0.16 ng/mL
Activity [5]: 16.4 ng/mL
Activity [6]: 0.79 ng/mL
Activity [7]: 0.2 ng/mL
Activity [8]: Dose-dependent effect
Activity [9]: 0.09 ng/mL
Activity [10]: 43.5 ng/mL

Cc1cn([C@H]2C[C@H](OCC(O)COP(=O)(S)O[C@H]3C[C@H](n4cc(C)c(=O)[nH]c4=O)O[C@@H]3COP(=O)(S)O[C@H]3[C@@H](O)[C@H](n4ccc(N)nc4=O)O[C@@H]3COP(=O)(S)O[C@H]3[C@@H](O)[C@H](n4cnc5c(N)ncnc54)O[C@@H]3COP(=O)(S)O[C@H]3[C@@H](O)[C@H](n4cnc5c(N)ncnc54)O[C@@H]3COP(=O)(S)O[C@H]3[C@@H](O)[C@H](n4ccc(N)nc4=O)O[C@@H]3COP(=O)(S)O[C@H]3[C@@H](O)[C@H](n4ccc(N)nc4=O)O[C@@H]3COP(=O)(S)O[C@H]3[C@@H](O)[C@H](n4cnc5c(N)ncnc54)O[C@@H]3COP(=O)(S)O[C@H]3[C@@H](O)[C@H](n4ccc(N)nc4=O)O[C@@H]3COP(=O)(S)O[C@H]3[C@@H](O)[C@H](n4cnc5c(N)ncnc54)O[C@@H]3COP(=O)(S)O[C@H]3[C@@H](O)[C@H](n4ccc(N)nc4=O)O[C@@H]3COP(=O)(S)O[C@H]3[C@@H](O)[C@H](n4cnc5c(N)ncnc54)O[C@@H]3CO)[C@@H](COP(=O)(S)O[C@H]3[C@@H](O)[C@H](n4ccc(N)nc4=O)O[C@@H]3COP(=O)(S)O[C@H]3[C@@H](O)[C@H](n4cnc5c(N)ncnc54)O[C@@H]3COP(=O)(S)O[C@H]3[C@@H](O)[C@H](n4cnc5c(N)ncnc54)O[C@@H]3COP(=O)(S)O[C@H]3[C@@H](O)[C@H](n4ccc(N)nc4=O)O[C@@H]3COP(=O)(S)O[C@H]3[C@@H](O)[C@H](n4ccc(N)nc4=O)O[C@@H]3COP(=O)(S)O[C@H]3[C@@H](O)[C@H](n4cnc5c(N)ncnc54)O[C@@H]3COP(=O)(S)O[C@H]3[C@@H](O)[C@H](n4ccc(N)nc4=O)O[C@@H]3COP(=O)(S)O[C@H]3[C@@H](O)[C@H](n4cnc5c(N)ncnc54)O[C@@H]3COP(=O)(S)O[C@H]3[C@@H](O)[C@H](n4ccc(N)nc4=O)O[C@@H]3COP(=O)(S)O[C@H]3[C@@H](O)[C@H](n4cnc5c(N)ncnc54)O[C@@H]3CO)O2)c(=O)[nH]c1=O (some centres not stated)
Activity (Mus musculus): Active
Activity [1]: 33.8 ng/mL
Activity [2]: 0.02 ng/mL
Activity [3]: 0.52 ng/mL
Activity [4]: 0.04 ng/mL
Activity [5]: 5.47 ng/mL
Activity [6]: 0.01 ng/mL
Activity [7]: 0.05 ng/mL
Activity [9]: 0.06 ng/mL
Activity [10]: 0.37 ng/mL
